The test system of assay [1] is Mus musculus. As to the kind of experiment: Antidiabetic activity in normal ICR mouse assessed as increase in plasma insulin level at 5 mg/kg, ip after 60 mins by ELISA (reference value: 52.5 +/- 4.6 pmol/L). Format: functional. The following applies: route intraperitoneal.
Assay [2] relates to Mus musculus. As to the kind of experiment: Antidiabetic activity in normal ICR mouse assessed as reduction in plasma glucose level at 5 mg/kg, ip after 60 mins (reference value: 102 +/- 3.7 mg/dL). In kind it is functional. The following applies: route intraperitoneal. In outline:
(§1)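 ICR mice (normal, STZ-induced T1DM, or diet-induced T2DM) received a single ip injection in 2% DMSO/normal saline vehicle. Orbital plexus blood was drawn under pentobarbital anesthesia before and 60 min after injection. Plasma glucose was read with a glucose kit and analyzer and expressed as percent decrease, (Gi − Gt)/Gi × 100%. Seven animals per group, mean ± SEM.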

For assay [3], the system named is Mus musculus. Kind of assay: Antidiabetic activity in diet-induced ICR mouse T2DM model assessed as increase in plasma insulin level at 5 mg/kg, ip after 60 mins by ELISA (reference value: 123.5 +/- 10.2 pmol/L). In kind it is functional. The settings on record: route intraperitoneal. Background: ELISA stands for enzyme-linked immunosorbent assay.
Assay [4] has as its system Mus musculus. As to the kind of experiment: Antidiabetic activity in diet-induced ICR mouse T2DM model assessed as reduction in plasma glucose level at 5 mg/kg, ip after 60 mins (reference value: 170 +/- 2.8 mg/dL). Format: functional. The settings on record: route intraperitoneal. An outline of the steps: as §1
The next assay concerns MIN6. Kind of assay: Induction of insulin secretion in mouse MIN6 cells. Format: functional, cell-based.
Assay [5] deals with Mus musculus. Kind of assay: Antidiabetic activity in STZ-induced ICR mouse T1DM model assessed as reduction in plasma glucose level at 5 mg/kg, ip after 60 mins relative to metformin at 200 mg/kg, ip. In kind it is functional.
For assay [6], the system named is Mus musculus. Kind of assay: Antidiabetic activity in normal ICR mouse assessed as reduction in plasma glucose level at 5 mg/kg, ip after 60 mins. Format: functional, organism-based. Further details: dose 5 mg/kg. An outline of the steps:
as §1

In assay [7] the test system is Mus musculus. Kind of assay: Antidiabetic activity in STZ-induced ICR mouse T1DM model assessed as reduction in plasma glucose level at 5 mg/kg, ip after 60 mins. In kind it is functional, organism-based. Also on record: dose 5 mg/kg. An outline of the steps: as §1
Assay [8] deals with Mus musculus. As to the kind of experiment: Antidiabetic activity in normal ICR mouse assessed as reduction in plasma glucose level at 5 mg/kg, ip after 60 mins relative to metformin at 200 mg/kg, ip. In kind it is functional.
Assay [9] can be described thus: Blockade of ATP-sensitive K+ channels.
The test system of assay [10] is Mus musculus. Kind of assay: Antidiabetic activity in normal ICR mouse assessed as increase in plasma insulin level at 0.5 mg/kg, ip after 60 mins by ELISA (reference value: 53.1 +/- 3.3 pmol/L). In kind it is functional. The settings on record: route intraperitoneal.
For assay [11], the system named is Mus musculus. As to the kind of experiment: Antidiabetic activity in normal ICR mouse assessed as increase in plasma insulin level at 5 mg/kg, ip after 60 mins by ELISA (reference value: 57.6 +/- 2.4 pmol/L). In kind it is functional. The following applies: route intraperitoneal.
The test system of assay [12] is Mus musculus. As to the kind of experiment: Antidiabetic activity in STZ-induced ICR mouse T1DM model assessed as increase in plasma insulin level at 0.5 mg/kg, ip after 60 mins by ELISA (reference value: 16.2 +/- 0.7 pmol/L). In kind it is functional. The settings on record: route intraperitoneal.
Assay [13] concerns Mus musculus. Kind of assay: Antidiabetic activity in ip dosed STZ-induced ICR mouse T1DM model assessed as reduction in plasma glucose level after 60 mins. Format: functional, organism-based. An outline of the steps: as §1
In assay [14] the test system is Mus musculus. As to the kind of experiment: Antidiabetic activity in diet-induced ICR mouse T2DM model assessed as increase in plasma insulin level at 0.1 mg/kg, ip after 60 mins by ELISA (reference value: 111.8 +/- 5.2 pmol/L). Format: functional. The settings on record: route intraperitoneal.
For assay [15], the system named is Mus musculus. As to the kind of experiment: Antidiabetic activity in ip dosed normal ICR mouse assessed as reduction in plasma glucose level after 60 mins. Format: functional, organism-based. An outline of the steps: as §1
The subject of assay [16] is Mus musculus. Kind of assay: Antidiabetic activity in diet-induced ICR mouse T2DM model assessed as reduction in plasma glucose level after 30 mins post glucose challenge by ip glucose tolerance test (reference value: 406 +/- 9 mg/dL). In kind it is functional.
Assay [17] deals with Mus musculus. Kind of assay: Antidiabetic activity in diet-induced ICR mouse T2DM model assessed as reduction in plasma glucose level after 60 to 150 mins post glucose challenge by ip glucose tolerance test. Format: functional, organism-based.
Assay [18] relates to Mus musculus. As to the kind of experiment: Antidiabetic activity in ip dosed diet-induced ICR mouse T2DM model assessed as reduction in plasma glucose level after 60 mins. In kind it is functional, organism-based. In outline: as §1
Assay [19] concerns Mus musculus. Kind of assay: Antidiabetic activity in diet-induced ICR mouse T2DM model assessed as increase in plasma insulin level at 1 mg/kg, ip after 60 mins by ELISA (reference value: 111.6 +/- 2.7 pmol/L). The following applies: route intraperitoneal. Format: functional.
Assay [20] has as its system Mus musculus. As to the kind of experiment: Antidiabetic activity in STZ-induced ICR mouse T1DM model assessed as increase in plasma insulin level at 3 mg/kg, ip after 60 mins by ELISA (reference value: 13.8 +/- 1.6 pmol/L). Format: functional. The following applies: route intraperitoneal.
The subject of assay [21] is Mus musculus. As to the kind of experiment: Antidiabetic activity in normal ICR mouse assessed as reduction in plasma glucose level after 30 mins post glucose challenge by ip glucose tolerance test (reference value: 346 +/- 15 mg/dL). Format: functional.
For assay [22], the system named is Mus musculus. Kind of assay: Antidiabetic activity in diet-induced ICR mouse T2DM model assessed as increase in plasma insulin level at 0.5 mg/kg, ip after 60 mins by ELISA (reference value: 120.8 +/- 4.3 pmol/L). Format: functional. The settings on record: route intraperitoneal.
Assay [23] deals with Mus musculus. Kind of assay: Antidiabetic activity in diet-induced ICR mouse T2DM model assessed as increase in plasma insulin level at 5 mg/kg, ip after 60 mins by ELISA (reference value: 112.1 +/- 6.3 pmol/L). In kind it is functional. The following applies: route intraperitoneal.
The subject of assay [24] is Mus musculus. As to the kind of experiment: Antidiabetic activity in diet-induced ICR mouse T2DM model assessed as increase in plasma insulin level at 3 mg/kg, ip after 60 mins by ELISA (reference value: 112.1 +/- 3.2 pmol/L). In kind it is functional. The settings on record: route intraperitoneal.
Assay [25] concerns Mus musculus. Kind of assay: Antidiabetic activity in STZ-induced ICR mouse T1DM model assessed as increase in plasma insulin level at 0.1 mg/kg, ip after 60 mins by ELISA (reference value: 15.2 +/- 0.8 pmol/L). In kind it is functional. The settings on record: route intraperitoneal.
For assay [26], the system named is Mus musculus. As to the kind of experiment: Antidiabetic activity in normal ICR mouse assessed as increase in plasma insulin level at 1 mg/kg, ip after 60 mins by ELISA (reference value: 60.3 +/- 3.7 pmol/L). In kind it is functional. The following applies: route intraperitoneal.
Assay [27] relates to Mus musculus. Kind of assay: Antidiabetic activity in normal ICR mouse assessed as increase in plasma insulin level at 3 mg/kg, ip after 60 mins by ELISA (reference value: 52 +/- 3.7 pmol/L). Format: functional. The settings on record: route intraperitoneal.
The test system of assay [28] is Mus musculus. Kind of assay: Antidiabetic activity in normal ICR mouse assessed as reduction in plasma glucose level after 60 to 150 mins post glucose challenge by ip glucose tolerance test. In kind it is functional, organism-based.
Assay [29] concerns Mus musculus. Kind of assay: Antidiabetic activity in STZ-induced ICR mouse T1DM model assessed as increase in plasma insulin level at 5 mg/kg, ip after 60 mins by ELISA (reference value: 14.7 +/- 0.4 pmol/L). The following applies: route intraperitoneal. Format: functional.
Assay [30] deals with Mus musculus. Kind of assay: Antidiabetic activity in STZ-induced ICR mouse T1DM model assessed as decrease in phosphoenolpyruvate carboxykinase level in liver at 5 mg/kg administered bid for 7 days by Western blotting analysis. Also on record: dose 5 mg/kg. In kind it is functional, organism-based. In outline: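 Male ICR mice with STZ-induced T1DM (fasting glucose >350 mg/dL, used 4 weeks after STZ) were dosed ip at 5.0 mg/kg twice daily for 7 days. Liver homogenates (60 µg) were run on 8% SDS-PAGE and Western blotted with PEPCK antibody (1:1000), with ECL detection. PEPCK (70 kDa) and β-actin (43 kDa) were quantified by densitometry; n = 3.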

The test system of assay [31] is Mus musculus. Kind of assay: Antidiabetic activity in normal ICR mouse assessed as increase in plasma insulin level at 0.1 mg/kg, ip after 60 mins by ELISA (reference value: 54 +/- 3.4 pmol/L). In kind it is functional. The following applies: route intraperitoneal.
Assay [32] has as its system Mus musculus. Kind of assay: Antidiabetic activity in STZ-induced ICR mouse T1DM model assessed as increase in plasma insulin level at 1 mg/kg, ip after 60 mins by ELISA (reference value: 15.7 +/- 1.0 pmol/L). Format: functional. The following applies: route intraperitoneal.
In assay [33] the test system is Mus musculus. Kind of assay: Antidiabetic activity in STZ-induced ICR mouse T1DM model assessed as increase in plasma insulin level at 200 mg/kg, ip after 60 mins by ELISA (reference value: 13.5 +/- 1.1 pmol/L). Format: functional. The following applies: route intraperitoneal.
Assay [34] deals with Mus musculus. Kind of assay: Antidiabetic activity in normal ICR mouse assessed as reduction in plasma glucose level at 200 mg/kg, ip after 60 mins. Format: functional, organism-based. Further details: dose 200 mg/kg. In outline: as §1
In assay [35] the test system is Mus musculus. As to the kind of experiment: Antidiabetic activity in STZ-induced ICR mouse T1DM model assessed as reduction in plasma glucose level at 200 mg/kg, ip after 60 mins. In kind it is functional, organism-based. Also on record: dose 200 mg/kg. An outline of the steps: as §1

Calls of active or inactive are those of the source. The rule behind the calls is not given here.

As to `COc1ccc(Cl)cc1C(=O)NCCc1ccc(S(=O)(=O)NC(=O)NC2CCCCC2)cc1` [GLYBURIDE], the Activity with Mus musculus [1] was 145.8 pmol/L; in the assay on Mus musculus [2], 84 mg/dL; in the assay with Mus musculus [3] it was 208.8 pmol/L; with Mus musculus [4], 108 mg/dL.
Consider `C[C@@]12C[C@@H](c3ccoc3)OC(=O)[C@@H]1C[C@@H]1OC(=O)[C@@]3(O)[C@@H](O[C@@H]4O[C@H](CO)[C@@H](O)[C@H](O)[C@H]4O)CC[C@@H]2[C@@]13C` [BORAPETOSIDE A], for which the result (in the assay on MIN6; in assay [9]) was inactive. Moreover, the “fold change (FC)” value with Mus musculus [5] and in the assay on Mus musculus [8] was 2 throughout. Besides, the result in the assay on Mus musculus [6] and with Mus musculus [7] was Active.
Take `COC(=O)C1=CCC[C@H]2[C@]3(C)C[C@@H](c4ccoc4)OC(=O)[C@@H]3C[C@@H](O[C@@H]3O[C@H](CO)[C@@H](O)[C@H](O)[C@H]3O)[C@@]12C` [BORAPETOSIDE C]: the Activity in the assay on Mus musculus [10] was 70.7 pmol/L; with Mus musculus [11], 149.6 pmol/L; in the assay with Mus musculus [12], 15.7 pmol/L; with Mus musculus [13] it was “Dose-dependent effect”; in the assay on Mus musculus [14], 111.3 pmol/L; with Mus musculus [15] it was “Dose-dependent effect”. The Activity in the assay with Mus musculus [16] was 343 mg/dL; in the assay on Mus musculus [18], “Dose-dependent effect”; with Mus musculus [19] it was 173 pmol/L; in the assay on Mus musculus [20], 14.8 pmol/L; in the assay with Mus musculus [21], 293 mg/dL; in the assay with Mus musculus [22], 170.8 pmol/L. Moreover, the Activity stood at 257.6 pmol/L in the assay with Mus musculus [23]; 253.9 pmol/L with Mus musculus [24]; 16.3 pmol/L in the assay with Mus musculus [25]; 63 pmol/L in the assay on Mus musculus [26]; 142.6 pmol/L with Mus musculus [27]; 14.3 pmol/L in the assay on Mus musculus [29]. In addition, the Activity was determined as 71.5 pmol/L in the assay with Mus musculus [31] and 15.9 pmol/L with Mus musculus [32]. In addition, the result (with MIN6; in [9]) was inactive. In addition, the outcome with Mus musculus [6], in the assay with Mus musculus [17], with Mus musculus [7], in the assay on Mus musculus [28] and with Mus musculus [30] was Active.
Turning to `COC(=O)C1=C[C@H](O)C[C@H]2[C@]3(C)C[C@@H](c4ccoc4)OC(=O)[C@H]3C[C@H](O[C@@H]3O[C@H](CO)[C@@H](O)[C@H](O)[C@H]3O)[C@@]12C`, the outcome (in the assay on MIN6; with Mus musculus [6]; with Mus musculus [7]; in assay [9]) was inactive.
Consider `CN(C)C(=N)NC(=N)N` [METFORMIN], for which, in the assay with Mus musculus [33], the Activity came out at 15.1 pmol/L. Moreover, the outcome in the assay on Mus musculus [34] and with Mus musculus [35] was Active.

The values are drawn from ChEMBL document CHEMBL2010799, “Hypoglycemic diterpenoids from Tinospora crispa” (2012).
